Screening results (PubChem)
Apaf-1 inh: inhibitors of human Apaf-1 apoptosome. O14727. reconstituted apoptosome caspase-3 activity, DEVD-Rh110 fluorescence. inhibition, % at 20 µM. 330,000 tested, 0.71% active. AID 489030; active = inhibition of at least 40% at 20 µM;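 also: plate controls were DMSO wells for no effect and DEVD-CHO caspase inhibitor wells for full effect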
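Material: cell-free apoptosome with Apaf-1, procaspase-3 and caspase-9; Buffer or medium: Hepes pH 7.5 with detergent and BSA; Reagent: cytochrome c trigger plus (Z-DEVD)2-Rh110 caspase-3 substrate; Times: compound with Apaf-1, dATP, procaspase-3 30 min, then 50 min reaction, room temperature; Technique: Rh110 fluorescence intensity.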
PAFAH2 FP inh: inhibitors of human PAFAH2 | inhibition, % at 3.39 µM | 340,000 tested, 0.99% active | recombinant PAFAH2, FP-rhodamine activity probe, fluorescence polarization | AID 492956 | Q99487;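 active = inhibition above the mean over all tested compounds plus 3 SD, cut at about 30% in these data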;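 also: inhibitors block probe labeling of enzyme so polarization drops; 0% = enzyme with DMSO and 100% = wells lacking PAFAH2 protein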
TDP2 inh: TDP2 (human) inhibition, absorbance primary screen; inhibition, % at 12.8 µM; 370,000 tested, 0.34% active; AID 720702; O95551; recombinant TDP2, T5PNP hydrolysis, p-nitrophenol absorbance 415 nm;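 active = inhibition above the mean of all tested compounds plus 3 SD, set per campaign, cut at about 25% in these data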;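 also: 0% = DMSO with enzyme and 100% = buffer with substrate but no TDP2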
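Assay system: recombinant human TDP2 / Reagent: T5PNP substrate at 5 mM, a TopII-DNA adduct mimic / Measured by: epi absorbance from released p-nitrophenol / Evaluation: % inhibition relative to enzyme-containing and enzyme-free wells / Control set: enzyme-free and DMSO wells / Replicates: each compound tested once, singlicate / Schedule: enzyme reaction with compound for 2 h at 37 °C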
PAFAH1B2 inh: PAFAH1B2 (human) inhibition; P68402; recombinant PAFAH1B2, FP-rhodamine activity probe, fluorescence polarization; inhibition, % at 3.39 µM; 340,000 tested, 1.2% active;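 active = inhibition above the mean of all tested compounds plus 3 SD, cut at about 24% in these data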;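 also: 0% = enzyme with DMSO and 100% = wells lacking PAFAH1B2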
PAFAH1B3 inh: inhibitors of human PAFAH1B3 | inhibition, % at 3.39 µM | 340,000 tested, 0.28% active | AID 492972 | recombinant PAFAH1B3, FP-rhodamine probe, fluorescence polarization | Q15102;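 active = inhibition above the screen-wide average of all tested compounds plus 3 SD, cut at about 25% in these data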;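 also: 0% = enzyme with DMSO only and 100% = wells lacking PAFAH1B3 protein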
Apaf-1 inh conf2: Apaf-1 inhibition, single-dose confirmed | shares compounds with Apaf-1 inh | reconstituted apoptosome, caspase-3 DEVD-Rh110 fluorescence | inhibition, % at 20 µM | 1,800 tested, 25% active;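 active = mean inhibition of at least 40% at 20 µM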;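 also: plate controls were DMSO wells for no effect and DEVD-CHO caspase inhibitor control wells for full effect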
Rh110 interf inh: interferes with Rh110 fluorescence, flagging false Apaf-1 inhibitors; shares compounds with Apaf-1 inh; Rh110 fluorescence interference, quenched caspase reaction; activation (fluorescence interference), % at 20 µM; 1,800 tested, under 10 active; AID 504615;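 active = signal rise of 40% or more at 20 µM, treated as a fluorescence artifact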
Fluor interf inh: shows fluorescence interference in the Apaf-1 inhibitor assay format; shares compounds with Apaf-1 inh; fluorescence interference counterscreen, Apaf-1 assay format; IC50, µM; 460 tested, under 10 active; call rule not given here
* hit, by the source's call; x = not tested or not shown; ! = a repeat was not active. Shown are actives, neighbours in structure and some others; about 2.3% of the full set was active somewhere.

SMILES	Apaf-1 inh	PAFAH2 FP inh	TDP2 inh	PAFAH1B2 inh	PAFAH1B3 inh	Apaf-1 inh conf2	Rh110 interf inh	others
N#C/C(=C/c1cccc(O)c1)C(=O)NCc1ccc(Cl)cc1	17	-5	-16	19	-8	x	x
COc1ccc(C(=O)NCC2CCN(C(=O)C(=O)c3cc4ccccc4o3)CC2)cc1	x	x	4	x	x	x	x
Cc1ccc(C(=O)OCC(=O)NC(C)C2CC3CCC2C3)cc1N (stereo not drawn)	20	84*	4	7	7	x	x
C/C=C/C(=O)OCC(=O)Nc1cccc(S(=O)(=O)NC2=NCCCCC2)c1	-5	14	-4	4	12	x	x
C[C@H]1[C@@H](c2ccccc2)Oc2c(Cl)cccc2S(=O)(=O)N1C	x	x	-7	x	x	x	x
CCN(CC)CCCNC(=O)c1cc2c(-c3ccc(Cl)cc3)nn(C)c2s1	38	0	3	0	13	x	x
O=C(Nc1ccc(F)cc1F)c1cc(-c2ccc(Cl)cc2)nc2ccccc12	x	x	11	x	x	x	x
COc1cc(CNc2ccc(O)cc2)cc(Br)c1OCc1ccccc1F	96*	7	x	10	10	23	14
O=C(c1ccncc1)N1CCC(Oc2cccnc2)CC1	x	x	-11	x	x	x	x
CN1CCc2cccc3c2[C@H]1Cc1ccc(O)c(O)c1-3	42*!	8	-13	0	7	6	7
O=C(Nc1ccc(C(F)(F)F)cc1)OC1CCC12CCC(c1ccccc1)CC2 (stereo not drawn)	x	x	12	x	x	x	x
CCOC(=O)c1c(/N=C/c2cccc([N+](=O)[O-])c2O)sc(C)c1C	7	5	-3	4	8	x	x
CN(C)C=Nc1nc2c(Br)ccc(Br)c2cc1C(=O)NCC(C)(C)C	x	x	9	x	x	x	x
C[C@H](CO)N1C[C@H](C)[C@@H](CN(C)Cc2ccc(Cl)c(Cl)c2)Oc2c(NC(=O)CCC(F)(F)F)cccc2C1=O	46*	5	0	-3	2	23	17
Cc1nn(CCC(=O)O)c2nc(-c3cccnc3)cc(C(F)(F)F)c12	-1	-10	7	8	6	x	x
Oc1c(Br)cc(Br)cc1C=Nc1cccc2ncccc12	97*	14	24	4	8	56*	6	Fluor interf inh=>100
CN(C)CC/C=C1\c2ccccc2Sc2ccc(Cl)cc21	49*	-1	-1	-2	8	16	6
N#C/C(=N\Nc1ccc(S(=O)(=O)N2CCOCC2)cc1)C(N)=S	-10	1	0	6	4	x	x
O=C(CSc1nnc(COc2ccccc2)n1-c1ccc(Cl)cc1)Nc1ccc2c(c1)OCCO2	x	x	-2	x	x	x	x
CC1=NN(c2ccccc2)C(=O)/C1=C/c1ccc(Cl)cc1	96*	14	71*	9	7	16	-2
C=CCNC(=O)CN(C(=O)Cc1cccc(OC(F)(F)F)c1)c1cccc(Br)c1	x	x	5	x	x	x	x
Cc1[nH]n(-c2ccccc2)c(=O)c1/C=N/NC(=O)c1cccc(F)c1	62*	9	3	10	16	67*	0	Fluor interf inh=>100
C#CCOCCOCCOCCNc1nc(N2CCOCC2)nc(N2CCN(C(=O)[C@H](CCCCN)n3cc(CN)nn3)CC2)n1	49*	-1	10	2	4	0	7
Cc1c(NC(=O)C2CCCN(S(=O)(=O)c3cccc4ccccc34)C2)c(=O)n(-c2ccccc2)n1C (stereo not drawn)	x	x	0	x	x	x	x
O=C1/C(=C/Nc2ccc3c(c2)OCO3)CCc2ccccc21	45*	16	3	7	8	32	5
SMILES	Apaf-1 inh	PAFAH2 FP inh	TDP2 inh	PAFAH1B2 inh	PAFAH1B3 inh	Apaf-1 inh conf2	Rh110 interf inh	others
CC(C)[C@H](NC(=O)c1ccco1)C(=O)N1CCC[C@H]1C(=O)NCc1ccccc1	x	x	6	x	x	x	x
CCOc1cc(CNc2ccc(O)cc2)cc(Br)c1OCc1ccccc1F	17	8	x	6	18	x	x
Cc1cc(Nc2cccc(Cl)c2)nc(NCc2ccccc2)n1	43*	5	-4	7	5	15	6
O=C1c2ccccc2C(=O)c2c(NCCCN(CCO)CCO)cccc21	3	x	-15	x	x	x	x
Clc1ccc(/C=N/Nc2ncnc3ccccc23)cc1Cl	43*	-6	-1	6	13	33	14
Nc1ccc2nc3c(c(Cl)c2c1)CCCC3	64*	1	-7	6	8	23	2
Cc1ccc(S(=O)(=O)Nc2ccc3c(c2)CC(=O)N([C@H](C)CO)C[C@@H](C)[C@H](CN(C)Cc2ccc(-c4ccccc4)cc2)O3)cc1	41*	-3	x	6	-8	-2	7
CCc1nc(N2CCN(C(C)=O)CC2)c2c3c(sc2n1)CC(C(C)(C)C)CC3 (stereo not drawn)	42*	0	-3	2	9	31	10
Cc1ccc(-n2nc(C)c3c2OC(N)=C(C#N)C3c2ccc(C)o2)cc1 (stereo not drawn)	1	6	-2	3	7	x	x
CCN(CC(=O)Nc1cc(S(=O)(=O)N2CCOCC2)ccc1Cl)Cc1ccccc1	42*	8	-4	-1	7	29	9
O=C1c2ccccc2[C@@H]2C[C@@H](O)[C@H](Nc3cccc4ccccc34)CCN12	53*	2	24	2	11	28	8
CCCCN(CCCC)C(=S)N/N=C/c1c(C)[nH]n(-c2ccccc2)c1=O	57*	7	-14	3	9	-3	16
O=C(Cc1cc(=O)[nH][nH]1)N/N=C/c1cccc(Cl)c1Cl	48*!	-1	-5	-1	7	11	3
O=C(COC(=O)c1cc[n+]([O-])cc1)Nc1ccc2c(c1)OCCO2	-13	-3	19	-4	1	x	x
COC(=O)CCC(=O)OC1(C)C(=O)C2=CN(C3CCCC3)C(c3ccc(OC)cc3)=CC2=C(Br)C1=O (stereo not drawn)	64*	1	0	7	6	77*	5	Fluor interf inh=>100
CC(=O)C1=C(C)N(Cc2ccc(F)cc2)C(=S)NC1c1ccc(Br)cc1 (stereo not drawn)	x	x	-4	x	x	x	x
O=C(COC(=O)c1c(Cl)cccc1Cl)NCc1cccs1	4	-1	8	6	2	x	x
CCC[C@H]1[C@@H](OC(=O)NCc2ccc(C(F)(F)F)cc2)CC[C@@]23CCCN2C(=O)CCC[C@@H]13	x	x	-4	x	x	x	x
Cc1ccc(Cn2c(N)c(S(=O)(=O)c3cccs3)c3nc4ccccc4nc32)cc1	7	-3	-5	-1	2	x	x
